Source: ChEMBL document CHEMBL1140972, “Synthesis and structure-activity relationship of 3-phenylquinoxaline 1,4-di-N-oxide derivatives as antimalarial agents” (Eur J Med Chem, 2008)

Assays:
Plasmodium falciparum [1] = assay: Antimalarial activity after 48 hrs against chloroquine-sensitive Plasmodium falciparum 3D7 by [3H]hypoxanthine uptake; type: functional, organism-based
In short: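 Asynchronous culture (65-75% rings, 0.5% parasitemia, 2.5% final hematocrit) in RPMI 1640 with 0.5% Albumax II, 0.2% glucose, 0.03% L-glutamine and 5 µM hypoxanthine. Triplicate wells with a 3-fold series of 10.0–0.0412 µg/mL; final DMSO ≤0.01%. 37 °C, 5% CO2: 24 h, then 0.2 µCi/well [3H]hypoxanthine for a further 24 h. Frozen, harvested, scintillation-counted. IC50 from curve fit; mean of 2–3 experiments.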

Plasmodium falciparum [2] = assay: Antimalarial activity after 48 hrs against chloroquine-resistant Plasmodium falciparum K1 by [3H]hypoxanthine uptake; type: functional, organism-based
In short: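 Asynchronous P. falciparum K1 culture (65-75% ring stage, 0.5% parasitemia; chloroquine, pyrimethamine, cycloguanil resistant) at 2.5% hematocrit in RPMI 1640 with 0.5% Albumax II, glucose, L-glutamine, 5 µM hypoxanthine. Triplicate 3-fold dilutions 10.0–0.0412 µg/mL, DMSO ≤0.01% final, 37 °C, 5% CO2. [3H]-hypoxanthine (0.2 µCi/well) added at 24 h, incorporation counted after further 24 h. IC50 by curve fit, 2–3 experiments.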

KB = assay: Cytotoxicity against human KB cells after 48 hrs by alamar blue assay; type: cell-based
[3] = Selectivity index, ratio of IC50 for human KB cells to IC50 for chloroquine-sensitive Plasmodium falciparum 3D7; type: toxicity, cell-based; conditions: read-out: Ratio IC50
In short: (§1)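 KB IC50 divided by the parasite IC50 (K1 or 3D7). KB cells seeded at 4×10^4 cells/mL in RPMI 1640 with 10% heat-inactivated FCS and grown 24 h. Triplicate dilution series then added for 72 h. AlamarBlue for 2–4 h, fluorescence ex 530/em 585 nm, IC50 by curve fit. Podophyllotoxin as positive control.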

[4] = Selectivity index, ratio of IC50 for human KB cells to IC50 for chloroquine-resistant Plasmodium falciparum K1; type: toxicity, cell-based; conditions: read-out: Ratio IC50; in short: as §1
[5] = Resistant index, ratio of IC50 for chloroquine-resistant Plasmodium falciparum K1 to IC50 for chloroquine-sensitive Plasmodium falciparum 3D7; type: functional
In short: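 IC50 against K1 divided by IC50 against 3D7 (drug-sensitive NF54 clone). Both from [3H]-hypoxanthine incorporation over 48 h: asynchronous cultures at 0.5% parasitemia, 2.5% hematocrit, 3-fold dilutions 10.0–0.0412 µg/mL in triplicate. Label added at 24 h. Means of 2–3 independent experiments.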

Row | Structure (SMILES) | IC50 (Plasmodium falciparum [1]) | IC50 (Plasmodium falciparum [2]) | IC50 (KB) | selectivity ratio [3] | selectivity ratio [4] | Ratio IC50 [5]
1 | COc1ccc2c(c1)[n+]([O-])c(C#N)c(-c1ccc(F)cc1)[n+]2[O-] | 870 nM | 360 nM | 18500 nM | 21.3 | 50.9 | 0.42
2 | N#Cc1c(-c2ccccc2)[n+]([O-])c2ccc(C(F)(F)F)cc2[n+]1[O-] | 330 nM | 180 nM | 2820 nM | 8.55 | 15.7 | 0.55
